Assay outcomes (PubChem)
MC4R barr agon = activates human MC4R beta-arrestin recruitment | hit rate 0.98% among 360,000 | P32245 | U2OS MC4R beta-arrestin complementation, luminescence; percent of melanotan II response, DMSO zero | activation, % at 8.9 µM;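 active means activation above a per-plate cutoff, the mean activation of sample wells on that plate plus 3 SD, cut at about 8% in these data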
Target sequence (P32245 whole entry, looked up): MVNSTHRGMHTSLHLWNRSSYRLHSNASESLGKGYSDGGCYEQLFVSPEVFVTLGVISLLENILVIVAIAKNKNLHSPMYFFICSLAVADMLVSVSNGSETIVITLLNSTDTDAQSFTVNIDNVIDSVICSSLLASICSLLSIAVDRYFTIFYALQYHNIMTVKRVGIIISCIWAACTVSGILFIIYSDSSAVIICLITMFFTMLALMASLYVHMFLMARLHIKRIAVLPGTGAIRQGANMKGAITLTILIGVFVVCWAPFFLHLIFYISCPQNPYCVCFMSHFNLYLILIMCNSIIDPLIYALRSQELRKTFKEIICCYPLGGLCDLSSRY
MC4R antag cAMP = antagonists of human melanocortin 4 receptor (MC4R); P32245; MC4R-expressing cells, MTII-stimulated cAMP, LANCE TR-FRET; inhibition, % at 6.5 µM; hit rate 0.48% among 360,000;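 active means inhibition above its plate's cutoff, the mean of tested wells on that plate plus 3 SD, cut at about 29% in these data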;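 further: 0% = Melanotan II alone and 100% = Melanotan II plus saturating MCL0020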
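Material: human MC4R-expressing U2OS cells. Probe or stimulus: Melanotan II challenge. Dosing: 6.5 µM single dose. Times: 30-min compound, 1-h challenge, 1-h detection, room temperature. Technique: TR-FRET with Eu-cAMP and labeled anti-cAMP, 671 nm. Replication: singlicate.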
AI-2 QS modul = modulators of Vibrio harveyi AI-2 quorum sensing system; Vibrio harveyi JMH597 AI-2 luminescence/OD600 ratio, 9 h; active compounds read low; strain lacks LuxN and CqsS sensors; 0 = neutral-control median; activity change, % at 7.5 µM; hit rate 0.4% among 300,000; AID 2094; in the data active means activity change below about -75%, passing the limit was not always enough;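 further: luminescence divided by OD600 gain over 9 h not by final OD600 alone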
NTR1 agonist = activates human neurotensin receptor 1 | NTR1-U2OS beta-arrestin-GFP spot imaging, agonist mode | activation, % at 20 µM | hit rate 0.17% among 330,000 | P30989;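 active means activation at or above 40% of the spot to cytoplasm intensity ratio, with at least 20 cells analyzed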;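 further: 0% = DMSO without peptide and 100% = 100 nM NTR1 peptide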
MC4R barr ag = human MC4R beta-arrestin agonism confirmation; shares compounds with MC4R barr agon; U2OS MC4R beta-arrestin recruitment, luminescence; scaled DMSO 0%, Melanotan II 100%; activation, % at 8.9 µM; hit rate 31% among 2,400;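 active means mean activation across replicates above the hit cutoff set in the earlier primary screen, cut at about 8% in these data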
MOR DOR agonist = activates mu-delta opioid heterodimer, MC4R agonist counter-screen | shares compounds with MC4R barr agon | U2OS PathHunter beta-arrestin, beta-gal luminescence; percent of deltorphin B response, DMSO zero | activation, % at 9.2 µM | hit rate 5.8% among 2,400 | AID 602194;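 active means mean activation across replicates exceeds the hit threshold derived in the earlier primary screen, cut at about 18% in these data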;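 further: 100% = deltorphin B at 0.9 µM final and 0% = DMSO alone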
An asterisk follows results filed as active; nt = no result given. Compounds with a hit are over-represented: about 1.8% of the library has one in this group of screens.

SMILES	MC4R barr agon	MC4R antag cAMP	AI-2 QS modul	NTR1 agonist	MC4R barr ag	MOR DOR agonist
CC(C)(C)n1nnnc1C(c1cccnc1)N1CCN(c2cccc(C(F)(F)F)c2)CC1 (stereo not given)	-1	20	2	1	nt	nt
O=C1CSc2ccc(C(=O)NCCc3ccc(Cl)cc3Cl)cc2N1	2	9	nt	4	nt	nt
CCOc1ccc(C(=O)Nc2ccc(NC(=O)c3ccco3)c(Cl)c2)cc1Br	36*	1	38	16	6	16
COc1ccc(C(=O)NCCc2c[nH]c3ccccc23)cc1	-2	-4	10	0	nt	nt
COc1ccc(CCn2c(C)cc(C(=O)COC(=O)c3ccc(O)cc3O)c2C)cc1	25*	13	nt	nt	9.3*	10
C[C@@H]1CN([C@@H](C)CO)C(=O)CCCn2nncc2CO[C@H]1CN(C)S(=O)(=O)c1ccc(C#N)cc1	-4	0	nt	nt	nt	nt
O=C(CCCN1C(=O)/C(=C\c2cccs2)SC1=S)Nc1ccc(O)cc1	10*	26	15	0	16*	2
Cc1ccc(S(=O)(=O)N2CCN(C(=O)CC(C)n3nc(C)c(Cl)c3C)CC2)cc1 (stereo not given)	2	0	22	1	nt	nt
O=CN1N=C(c2ccccc2)CC1c1ccc(Cl)cc1 (stereo not given)	1	16	nt	0	nt	nt
CC(=O)c1cccc(NC(=O)c2noc3c2CCc2ccccc2-3)c1	16*	10	17	7	9.7*	3
Cc1nc2ccc(F)cc2cc1C(=O)NCc1ccco1	0	4	5	1	nt	nt
COc1ccc(CN(CCN(C)C)c2ccccn2)cc1	0	8	4	-2	nt	nt
COc1ccc(OC)c2sc(NC(=O)CCSc3ccccc3)nc12	11*	0	13	28	2	8
CC1CCCN(CCOc2cccc(Oc3ccccc3)c2)C1 (stereo not given)	3	-3	7	1	nt	nt
CCN(CC)c1ccc2nc3c4ccccc4c(=O)cc-3oc2c1	nt	nt	8	19	nt	nt
CC(=O)c1ccc(S(=O)(=O)Nc2ccc(C(=O)NCCCn3ccnc3)cc2)cc1	1	-2	nt	-2	nt	nt
COc1ccc2nc(C)cc(SCC(=O)NNC(=O)COc3ccc(C)cc3)c2c1	10*	7	0	3	-2	2
C=CCC[C@@H](Cc1ccc(F)cc1)C(=O)OC[C@H](Cc1c[nH]c2ccccc12)NC(=O)[C@@H](CC=C)CC(=O)N[C@H](CO)Cc1ccccc1	8	11	nt	21	nt	nt
Cc1ccc(CNC(=O)c2ccc(N3CCC4(CC3)CC(c3ccccc3)=NO4)c(NC(=O)c3ccco3)c2)cc1	-1	-4	27	1	nt	nt
CC(=O)c1nn(-c2cccc(Br)c2)cc1C(=O)c1ccc(Cl)cc1	32*	-5	-4	3	13*	6
C#CCOCCOCCOCCNc1nc(N2CCN(C(=O)CCCCCCCCCCNC(=O)[C@H](CCCCN)n3cc(C)nn3)CC2)nc(N2CCN(C(=O)CCCCCCCCCCNC(=O)[C@@H]([C@H](C)O)n3cc(C)nn3)CC2)n1	-1	8	nt	4	nt	nt
COc1cccc(CNC(=O)CN2C(=O)COc3ccc(S(=O)(=O)N4CCC(C)CC4)cc32)c1	-1	3	12	0	nt	nt
Cc1ccc(C(=O)Nc2ncccc2O)o1	0	5	11	-1	nt	nt
CCCCCCCCNC(=O)c1cccnc1SCC(=O)Nc1ccccc1OC	15*	-2	15	9	8	5
O=C(NNC(=O)c1cncc(Br)c1)c1ccncc1	3	15	nt	0	nt	nt
SMILES	MC4R barr agon	MC4R antag cAMP	AI-2 QS modul	NTR1 agonist	MC4R barr ag	MOR DOR agonist
CCOc1ccc2nc(NC(=O)CS(=O)(=O)c3ccc(C)cc3)sc2c1	11*	-10	13	2	5	8
O=C(Nc1nnc(SCc2ccc(F)cc2)s1)c1ccco1	-1	0	11	2	nt	nt
O=C(COC(=O)/C=C/c1cccs1)Nc1nc(-c2ccccc2)cs1	32*	18	13	5	5	7
Cc1ccc(NC(=O)CN(C)C(=O)c2sc3cc(Cl)ccc3c2Cl)cc1	10*	1	4	1	2	6
COc1ccc(NC(=O)/C(C#N)=C/c2ccc[nH]2)c(OC)c1	10*	-3	15	0	-2	12
Cc1nn(Cc2ccccc2)c(C)c1NC(=O)c1cc2nc(-c3ccco3)cc(C(F)(F)F)n2n1	0	15	9	2	nt	nt
COc1ccc(C(=O)NCCc2c[nH]c3ccccc23)cc1[N+](=O)[O-]	-1	-6	-38	5	nt	nt
C=CCOc1cccc(/C=C/c2nc3ccccc3c(=O)[nH]2)c1	24*	3	5	0	0	4
COc1ccc(C(=O)OCC(=O)c2c[nH]c3ccccc23)c(OC)c1	-1	-7	nt	0	nt	nt
CCc1nnc(NC(=O)c2ccc(COc3cccc(C)c3)o2)s1	14*	19	14	-1	3	2
O=C(Nc1ccc2oc(-c3cccc(F)c3)nc2c1)c1ccccc1F	27*	7	3	3	16*	4
CSc1ccc(CCNC(=O)CSc2ccsc2[N+](=O)[O-])cc1	11*	0	20	-1	3	12
Cc1ccc(C)c(SCC(=O)OC/C(O)=C(\C#N)c2nc3ccccc3[nH]2)c1	17*	-10	1	nt	-1	12
CN(C)N1C(N)=C(C#N)C(c2cccc([N+](=O)[O-])c2)C2=C1CC(C)(C)CC2=O (stereo not given)	0	10	8	2	nt	nt
Nc1nc(CCl)nc(Nc2cccc3ccccc23)n1	26*	7	28	6	19*	43*
S=C(Nc1ccccc1)N1CCn2c1nc1ccccc12	24*	-2	35	9	0	nt
N#Cc1c(-c2ccc(Br)cc2)cc(-c2cccnc2)nc1N	-1	7	16	1	nt	nt
CC(=O)Nc1ccc(C(=O)OCCc2ccccc2)cc1	0	8	nt	0	nt	nt
CC(=O)c1cccc(NC(=O)c2cccc3c(-c4cccc(C(N)=O)c4)coc23)c1	20*	25	nt	nt	6	5
S=C(NCc1ccc(Cl)cc1)Nc1ccccc1	-3	-3	-63	1	nt	nt
COc1ccc(-c2cc(NC(C)=O)c3ncc(-c4ccc(F)cc4)n3c2)cc1OC	22*	14	nt	nt	26*	6
COC(=O)c1c(NC(=O)CC2SC(N)=NC2=O)sc2c1CCC(C(C)(C)C)C2 (stereo not given)	10*	-1	14	18	17*	2
COC(=O)c1ccccc1NS(=O)(=O)c1ccc(F)cc1	0	-2	23	1	nt	nt
O=C(CNC(=O)c1ccc(Br)o1)Nc1cccc(-c2cnc3ccccc3n2)c1	16*	9	26	7	0	4
CC1(C)Cc2c(c(N3CCOCC3)nc3snc(NC(=O)c4ccccc4)c23)CO1	1	5	26	0	nt	nt
